Series [1] is described as follows: Metabolic stability in Sprague-Dawley rat liver microsomes assessed as compound degradation at 10 uM incubated for 60 min by HPLC analysis. The following applies: 1 h. Format: ADME. The essentials:
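Compound at 10 μM final in 0.1 M phosphate, pH 7.4, was preincubated 5 min at 37 °C with an NADPH-regenerating system. Sprague-Dawley rat liver microsomes were then added. Reactions were stopped with ice-cold methanol at 0, 15, 30 and 60 min and remaining compound quantified by HPLC against an external calibration. Controls: no NADPH, heat-inactivated microsomes. Three independent experiments.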

Series [2] deals with T1, Retinoic acid receptor RXR-gamma (Homo sapiens) (UniProt P48443).
T1 sequence (whole entry): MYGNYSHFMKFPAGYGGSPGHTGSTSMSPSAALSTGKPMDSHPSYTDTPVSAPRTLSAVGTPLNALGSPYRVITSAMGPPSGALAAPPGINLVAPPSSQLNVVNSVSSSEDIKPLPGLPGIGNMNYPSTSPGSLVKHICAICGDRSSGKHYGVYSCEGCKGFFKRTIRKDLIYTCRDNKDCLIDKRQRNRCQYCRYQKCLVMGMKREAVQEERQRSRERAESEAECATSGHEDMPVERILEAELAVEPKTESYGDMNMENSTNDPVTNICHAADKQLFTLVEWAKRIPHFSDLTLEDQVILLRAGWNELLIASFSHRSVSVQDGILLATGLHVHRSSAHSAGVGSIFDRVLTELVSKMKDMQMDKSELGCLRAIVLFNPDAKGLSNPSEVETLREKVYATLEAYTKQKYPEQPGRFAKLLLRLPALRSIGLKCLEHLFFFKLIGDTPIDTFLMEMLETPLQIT
Briefly: Agonist activity against human RXRgamma in human HEK293T cells co-expressing pFR/pRL-Luc assessed as receptor activation at 10 uM incubated for 14 to 16 hrs by hybrid reporter gene assay relative to bexarotene. The following applies: filed as agonist, time 14-16 hrs. The series is classed as cell-based. The essentials: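 Gal4 hybrid reporter assay in HEK293T cells, seeded 24 h before transfection (Lipofectamine LTX, Opti-MEM) with pFR-Luc, pRL-SV40 and pFA-CMV plasmid carrying the hinge region and LBD of the human receptor. After 5 h, compound added in 0.1% DMSO, with 0.1% DMSO alone as untreated control. Dual-Glo luciferase read after 14−16 h; firefly/renilla normalized; duplicates, ≥2 independent experiments.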

`O=C(O)CCCc1cc(-c2cc(Cl)cc(Cl)c2)n(-c2ccccc2)n1`: the Stabilty result in series [1] is listed as “Stable”. The Activity in series [2] amounted to 27%.

These data come from ChEMBL document CHEMBL4834419 (J Med Chem, 2021).
